The species named for data set [1] is Mus musculus. The data set can be described thus: Anticonvulsant activity by using bicuculline test in mice. The class given is functional.
The species named for data set [2] is Mus musculus. The data set can be described thus: Anticonvulsant activity by using rotarod toxicity test in mice. It counts as functional.
For data set [3], the species on record is Mus musculus. The data set can be described thus: Anticonvulsant activity by using maximal electroshock seizure test in mice. The class given is functional.
Data set [4] deals with Mus musculus. The data set can be described thus: Anticonvulsant activity by using subcutaneous pentylenetetrazole (Metrazol) seizure threshold test in mice. It counts as functional. Conditions: for ED50: sc.
Data set [5] relates to Rattus norvegicus. Put plainly: In vivo formation of baclofen in 0-3 hr after administration of 55 mg/kg of compound intraperitoneally into 2 rats. It counts as functional, organism-based. The arrangement: dose 55 mg/kg. The method, boiled down:
(§1)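 Male Wistar rats housed in metabolism cages were given 55 mg/kg prodrug ip. Urine was collected at 3 and 6 h and assayed by HPLC/EC; cumulative amount is reported per rat. One rat was decapitated at 3 h, and its brain was homogenized in Tris-KCl and assayed by HPLC/EC.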

The species entered for data set [6] is Rattus norvegicus. Put plainly: Amount of metabolite alpha-baclofen lactam produced in liver of rat at a concentration of 12000 g of the compound. It counts as functional.
For data set [7], the system named is Rattus norvegicus. The data set can be described thus: In vivo formation of baclofen in 4 hr after administration of 5.5 mg/kg of compound intraperitoneally into 4 rats. The arrangement: dose 5.5 mg/kg. The class given is functional, organism-based.
The species named for data set [8] is Rattus norvegicus. Put plainly: Amount of metabolite alpha-baclofen produced in liver of rat at a concentration of 700 g of the compound; None detected. The class given is functional, organism-based.
Data set [9] relates to Rattus norvegicus. The data set can be described thus: In vivo formation of alpha-baclofen in 0-3 hr after administration of 55 mg/kg of compound intraperitoneally into 1r at. It counts as functional, organism-based. The arrangement: dose 55 mg/kg. The method, boiled down: as §1
Data set [10] relates to Rattus norvegicus. The data set can be described thus: In vivo formation of baclofen in 3-6h after administration of 55 mg/kg of compound intraperitoneally into 2 rats. Also on record: dose 55 mg/kg. It counts as functional, organism-based. Put shortly:
as §1

Data set [11] concerns Rattus norvegicus. The data set can be described thus: In vivo formation of baclofen in 3-6h after administration of 55 mg/kg of compound intraperitoneally into 1r at. It counts as functional, organism-based. The arrangement: dose 55 mg/kg. Put shortly: as §1
Data set [12] concerns Rattus norvegicus. The data set can be described thus: In vivo formation of alpha-baclofen in 0-3 hr after administration of 55 mg/kg of compound intraperitoneally into 2 rats. Also on record: dose 55 mg/kg. The class given is functional, organism-based. The method, boiled down: as §1
Data set [13] deals with Rattus norvegicus. Put plainly: In vivo formation of baclofen in 3h after administration of 55 mg/kg of compound intraperitoneally into 3 rats. It counts as functional, organism-based. The arrangement: dose 55 mg/kg. The method, boiled down: as §1
Data set [14] relates to Rattus norvegicus. The data set can be described thus: In vivo formation of alpha-baclofen in 3-6h after administration of 55 mg/kg of compound intraperitoneally into 1r at. The class given is functional, organism-based. The arrangement: dose 55 mg/kg. The method, boiled down:
as §1

For data set [15], the species on record is Rattus norvegicus. The data set can be described thus: Amount of metabolite alpha-baclofen lactam produced in brain of rat at a concentration of 700 g of the compound. It counts as functional.
Data set [16] concerns Rattus norvegicus. The data set can be described thus: Number of rats displaying convulsions by pretreatment with 55 mg/kg of compound (ip) in the presence of isoniazid after 63 mins out of 6 rats tested. The class given is functional. The method, boiled down:
(§2)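 Male Wistar rats were pretreated with test agent at 55 mg/kg ip (200 mg/mL in saline or DMSO), then given isoniazid 425 mg/kg sc (180 mg/mL in saline).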

The species named for data set [17] is Rattus norvegicus. The data set can be described thus: Amount of metabolite alpha-baclofen produced in brain of rat at a concentration of 700 g of the compound; None detected. It counts as functional, organism-based.
For data set [18], the system named is Rattus norvegicus. The data set can be described thus: In vivo formation of baclofen in 0-3 hr after administration of 55 mg/kg of compound intraperitoneally into 1r at. It counts as functional, organism-based. Also on record: dose 55 mg/kg. The method, boiled down: as §1
For data set [19], the species on record is Rattus norvegicus. The data set can be described thus: Amount of metabolite alpha-baclofen lactam produced in liver of rat at a concentration of 700 g of the compound. The class given is functional.
Data set [20] is filed under the species Rattus norvegicus. The data set can be described thus: Amount of metabolite alpha-baclofen produced in brain of rat at a concentration of 12000 g of the compound; None detected. It counts as functional, organism-based.
The species named for data set [21] is Rattus norvegicus. Put plainly: Amount of metabolite alpha-baclofen lactam produced in brain of rat at a concentration of 12000 g of the compound. The class given is functional.
The species named for data set [22] is Rattus norvegicus. The data set can be described thus: Amount of metabolite alpha-baclofen produced in liver of rat at a concentration of 12000 g of the compound; None detected. It counts as functional, organism-based.
Data set [23] relates to Rattus norvegicus. The data set can be described thus: In vivo formation of baclofen in 2 hr after administration of 5.5 mg/kg of compound intraperitoneally into 4 rats. It counts as functional, organism-based. The arrangement: dose 5.5 mg/kg.
Data set [24] relates to Rattus norvegicus. Put plainly: In vivo formation of alpha-baclofen in 3-6h after administration of 55 mg/kg of compound intraperitoneally into 2 rats. It counts as functional, organism-based. The arrangement: dose 55 mg/kg. The method, boiled down:
as §1

In data set [25] the test system is Rattus norvegicus. The data set can be described thus: Number of rats died by pretreatment with 55 mg/kg of compound (ip) in the presence of isoniazid after 63 mins out of 6 rats tested. The class given is functional. The method, boiled down: as §2
Data set [26] deals with Rattus norvegicus. Put plainly: Number of rats displaying convulsions by pretreatment with 55 mg/kg of compound (ip) in the presence of isoniazid after 49 mins out of 8 rats tested. It counts as functional. Put shortly: as §2
For data set [27], the species on record is Rattus norvegicus. Put plainly: Amount of metabolite produced in liver of rat at a concentration of 700 g of the compound. It counts as functional.
The species entered for data set [28] is Rattus norvegicus. Put plainly: Amount of metabolite produced in brain of rat at a concentration of 700 g of the compound. The class given is functional.
Data set [29] has as its system Rattus norvegicus. The data set can be described thus: Number of rats died by pretreatment with 55 mg/kg of compound (ip) in the presence of isoniazid after 49 mins out of 8 rats tested. It counts as organism-based. Also on record: dose 55 mg/kg. Conditions: in vivo. The method, boiled down:
as §2

For data set [30], the species on record is Rattus norvegicus. The data set can be described thus: Amount of metabolite produced in brain of rat at a concentration of 12000 g of the compound. It counts as functional.
For data set [31], the species on record is Rattus norvegicus. The data set can be described thus: Amount of metabolite produced in liver of rat at a concentration of 12000 g of the compound. The class given is functional.
The species entered for data set [32] is Mus musculus. The data set can be described thus: Anticonvulsant activity by using bicuculline test in mice; Inactive. It counts as functional, organism-based.
Data set [33] deals with Mus musculus. Put plainly: Anticonvulsant activity by using subcutaneous pentylenetetrazole (Metrazol) seizure threshold test in mice; Inactive. The class given is functional, organism-based.

Each structure is given as a SMILES string. Activity calls are given as the source filed them.

`CCC1(c2ccccc2)C(=O)NC(=O)NC1=O` [PHENOBARBITAL]: the ED50 in data set [1] is 38 mg/kg; in data set [3] it was 22 mg/kg; in data set [4] it was 13 mg/kg. In data set [2], this compound gave a TD50 of 69 mg/kg.

With `NC(=O)CCC/N=C(\c1ccc(Cl)cc1)c1cc(F)ccc1O` [PROGABIDE], the 50% effective dose (ED50) in data set [1] stood at 20 mg/kg; in data set [3], 75 mg/kg; in data set [4], 30 mg/kg.

On to `Clc1ccc(C2CCNC2)cc1` (centres undefined), for which the Concentration in data set [5] stood at 0 µg/mL; in data set [7], 0.12 µg/mL; in data set [9], 0.5 µg/mL; in data set [10] it was 9.4 µg/mL; in data set [11], 16 µg/mL; in data set [12], 0 µg/mL. Also, the Concentration in data set [13] came out at 24.3 ng/g; in data set [14], 2.6 µg/mL; in data set [18], 2 µg/mL; in [23], 0.04 µg/mL; in data set [24], 2.3 µg/mL. For the same compound, the Activity in data set [6] is 24.5 µg/mL; in data set [8], “Not detected”; in data set [15], 0.5 µg/mL; in data set [16], 6; in [17], “Not detected”; in data set [19], 46.7 µg/mL. For the same compound, the Activity result in [20] was “Not detected”; in data set [21], 0.21 µg/mL; in data set [22], “Not detected”; in data set [25] it was 0.

With `O=C1CC(c2ccc(Cl)cc2)CN1` (centres undefined), the ED50 is 143 mg/kg in data set [1], 68 mg/kg in [3] and 41 mg/kg in data set [4]. The Activity in data set [26] turned out to be 2; in data set [27], 26.4 µg/mL; in data set [28] it was 2.11 µg/mL; in [30] it was 0.28 µg/mL; in [31] it was 14.6 µg/mL. Moreover, the TD50 in [2] worked out at 117 mg/kg. Besides, in data set [29], the “No. of rats died” value is given as 1.

For the compound `NCC(CC(=O)O)c1ccc(Cl)cc1` (centres undefined) [BACLOFEN], the Activity in data set [27] amounted to 0.197 µg/mL; in data set [28] it was 0.162 µg/mL; in [30] it was 0.097 µg/mL; in data set [31] it was 0.13 µg/mL. Also, the TD50 in data set [2] was 47 mg/kg. Also, the 50% effective dose (ED50) in data set [3] was more than 600 mg/kg. In data set [4], this compound displayed a Dose of 50 mg/kg.

In the case of `CCCC(CCC)C(=O)O` [VALPROIC ACID], the results for the ED50 in data set [1] and in data set [4] were 360 mg/kg and 149 mg/kg, respectively.

For `O=C1NC(=O)C(c2ccccc2)(c2ccccc2)N1`, the ED50 result in [32] and in [33] was “inactive” throughout.
